Measured values pooled from the literature.
Compare with care: the assays were run in different laboratories.
SLC10A2: Ileal sodium/bile acid cotransporter (SLC10A2, Homo sapiens, UniProt Q12908)
SETD7: Histone-lysine N-methyltransferase SETD7 (SETD7, Homo sapiens, UniProt Q8WTS6)

target | read-out | mode | method | tested at | time | inhibition [%] | Structure (SMILES)
SLC10A2 | transporter uptake | inhibitor | radiometric | 1 mM |  | 30.2 | CNC(=C[N+](=O)[O-])NCCSCc1ccc(CN(C)C)o1
SETD7 | cell-free assay |  |  | 10 µM |  | 27 | O=c1c(O)cccc2cc(O)c(O)c(O)c12
Serine/threonine-protein kinase 35 (STK35, Homo sapiens, UniProt Q8TDR2) | enzyme activity | inhibitor |  | 1 µM |  | 1 | CN1CC(Oc2cnc(C#N)cc2-c2ccn3nc(NC(=O)C4CC4)cc3c2)C1
Melanocortin receptor 5 (MC5R, Homo sapiens, UniProt P33032) | ligand displacement |  | radioligand | 10 µM | 40 min | 0 | CC(=O)N[C@H]1CSSC[C@@H](C(=O)N[C@H](Cc2c[nH]c3ccccc23)C(N)=O)NC(=O)[C@@H](Cc2ccccc2)NC(=O)[C@H](CCCNC(=N)N)NC1=O
SETD7 | cell-free assay |  |  | 10 µM |  | 7 | CSCCC(NC=O)C(=O)NC(C)C(=O)O (stereo not drawn)
SLC10A2 | transporter uptake | inhibitor | radiometric | 1 mM |  | < 10 | O=C(O)c1cc(=O)c2c(OCC(O)COc3cccc4oc(C(=O)O)cc(=O)c34)cccc2o1
SETD7 | cell-free assay |  |  | 10 µM |  | 16 | O=c1c(O)cccc2c([C@H]3Oc4cc(O)cc(O)c4C[C@H]3O)cc(O)c(O)c12
SLC10A2 | transporter uptake | inhibitor | radiometric | 1 mM |  | 59.9 | C=C[C@H]1C[N@@]2CC[C@H]1C[C@H]2[C@H](O)c1ccnc2ccc(OC)cc12
Histone-lysine N-methyltransferase SETD2 (SETD2, Homo sapiens, UniProt Q9BYW2) | enzyme activity | inhibitor |  | 1 µM |  | 20 | CCN(c1cc(C#CCN2CCOCC2)cc(C(=O)NCc2c(C)cc(C)[nH]c2=O)c1C)[C@H]1CC[C@H](N(C)CCOC)CC1
